The other results are listed elsewhere or left out. A number with no mark means an inactive call. Calls of active or inactive are those of the source.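 The calls were made as follows, unless noted: active = mean of duplicate thallium-flux fluorescence ratios in parental host cells more than 5 SD below the buffer control mean (cut at about 0.38 in these data); inactive = the rest.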
Legend:
[1] = molecular target: Potassium voltage-gated channel subfamily KQT member 1 (Homo sapiens) (UniProt P51787); assay: blockers of human KCNQ1 channel – cell-based, Tl flux, duplicate, confirmation (AID 588353;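 active = primary screen active, with duplicate mean exceeding buffer control mean plus 3 SD of buffer wells, cut at about 28% in these data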;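 also: 0% = buffer control ratio and 100% = XE991 inhibitor control ratio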); conditions: KCNQ1 cell line, FluxOR thallium flux fluorescence, at 10 µM, stronger effect = higher value
Potassium voltage-gated channel subfamily KQT member 1 (Homo sapiens), sequence (P51787 whole entry, looked up): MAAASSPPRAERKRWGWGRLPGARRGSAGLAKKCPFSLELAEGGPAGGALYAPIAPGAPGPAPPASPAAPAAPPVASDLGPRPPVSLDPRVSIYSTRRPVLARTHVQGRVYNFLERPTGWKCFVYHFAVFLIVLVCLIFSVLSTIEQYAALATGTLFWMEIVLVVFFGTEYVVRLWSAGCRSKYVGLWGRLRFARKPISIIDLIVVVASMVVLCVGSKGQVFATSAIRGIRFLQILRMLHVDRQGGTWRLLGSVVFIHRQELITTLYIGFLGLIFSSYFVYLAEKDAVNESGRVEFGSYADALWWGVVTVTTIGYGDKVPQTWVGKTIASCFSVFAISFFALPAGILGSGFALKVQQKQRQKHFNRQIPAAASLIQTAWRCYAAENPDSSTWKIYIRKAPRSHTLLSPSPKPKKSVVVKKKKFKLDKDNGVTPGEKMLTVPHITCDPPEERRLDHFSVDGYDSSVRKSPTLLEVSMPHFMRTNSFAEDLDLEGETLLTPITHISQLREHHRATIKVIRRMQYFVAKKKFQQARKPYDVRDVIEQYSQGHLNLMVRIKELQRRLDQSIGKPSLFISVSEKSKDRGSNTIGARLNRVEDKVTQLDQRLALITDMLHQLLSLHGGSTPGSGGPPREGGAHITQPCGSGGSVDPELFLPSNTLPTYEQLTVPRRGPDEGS
In short: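 Test system: CHO cells stably expressing KCNQ1 potassium channel / Evaluation: percent inhibition of fluorescence change ratio, scaled buffer to XE991 / Technique: FluxOR thallium flux fluorescence, 10 s baseline plus 110 s / Schedule: 90 min dye load, 20 min dark compound exposure, room temperature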

[2] = nonspecific activity in CHO-K1 cells without KCNQ1 – parental CHO cells, Tl flux, counter-screen for KCNQ1 inhibitor project (AID 588366); conditions: parental CHO-K1, FluxOR thallium flux fluorescence ratio; at 10 µM; stronger effect = lower value; zero means no signal rise above baseline;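 also: ratio is peak minus minimum fluorescence divided by baseline fluorescence; actives read low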
In short: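 Assay system – untransfected parental CHO-K1 cells · Technique – kinetic Tl+ flux fluorescence with FluxOR dye · Timing – FluxOR dye loading 90 min, compound exposure 20 min, room temperature · Replication – duplicate measurements per compound · Also added – K+/Tl+ depolarizing stimulus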

[3] = molecular target: Potassium voltage-gated channel subfamily KQT member 2 (Rattus norvegicus) (UniProt O88943); assay: block of rat KCNQ2 potassium channel – cell-based, selectivity assay for KCNQ1 inhibitor project (AID 651746;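 active = mean percent inhibition of the KCNQ2 thallium signal more than 5 SD above the buffer-only control wells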;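 as to inhibition: 0% = buffer control wells and 100% = XE-991 inhibitor control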); conditions: KCNQ2 cells, FluxOR thallium flux fluorescence, at 10 µM; stronger effect = higher value
Potassium voltage-gated channel subfamily KQT member 2 (Rattus norvegicus), sequence (O88943 whole entry, looked up): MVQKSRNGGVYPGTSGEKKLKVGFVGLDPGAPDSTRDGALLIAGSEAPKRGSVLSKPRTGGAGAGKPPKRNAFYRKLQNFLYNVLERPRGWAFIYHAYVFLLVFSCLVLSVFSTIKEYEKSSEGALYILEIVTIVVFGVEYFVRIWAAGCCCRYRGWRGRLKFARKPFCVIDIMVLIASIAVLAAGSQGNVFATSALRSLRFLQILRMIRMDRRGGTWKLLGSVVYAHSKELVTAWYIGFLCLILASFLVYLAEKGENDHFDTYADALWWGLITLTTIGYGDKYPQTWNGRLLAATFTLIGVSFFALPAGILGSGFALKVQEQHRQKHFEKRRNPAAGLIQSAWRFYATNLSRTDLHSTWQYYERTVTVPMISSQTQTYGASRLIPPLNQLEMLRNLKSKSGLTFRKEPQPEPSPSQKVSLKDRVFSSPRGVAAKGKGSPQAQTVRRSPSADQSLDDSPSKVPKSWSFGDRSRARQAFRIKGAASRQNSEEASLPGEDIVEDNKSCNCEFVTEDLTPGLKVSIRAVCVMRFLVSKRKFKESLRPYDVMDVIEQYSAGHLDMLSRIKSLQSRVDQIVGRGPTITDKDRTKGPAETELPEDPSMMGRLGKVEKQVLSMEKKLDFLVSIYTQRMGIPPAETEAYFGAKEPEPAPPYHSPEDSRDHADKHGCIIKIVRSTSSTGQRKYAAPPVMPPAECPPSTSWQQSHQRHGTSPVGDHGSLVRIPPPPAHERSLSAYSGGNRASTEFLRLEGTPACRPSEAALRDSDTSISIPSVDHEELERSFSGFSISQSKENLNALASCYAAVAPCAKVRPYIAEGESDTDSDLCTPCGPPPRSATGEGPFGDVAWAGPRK

[4] = molecular target: Potassium voltage-gated channel subfamily E member 1 (Homo sapiens) + Potassium voltage-gated channel subfamily KQT member 1 (Homo sapiens) (UniProt P15382+P51787); assay: block of human IKs channel complex – CHO-K1 cells, thallium flux, FluxOR, selectivity assay for KCNQ1 inhibitor project (AID 652147;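 active = mean percent inhibition of duplicate wells above the buffer-only control mean plus 3 SD of those controls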;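 as to inhibition: 0% = buffer only wells and 100% = XE-991 inhibitor control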); conditions: KCNQ1/KCNE1 cells, FluxOR thallium flux fluorescence, at 10 µM; stronger effect = higher value
Potassium voltage-gated channel subfamily E member 1 (Homo sapiens) + Potassium voltage-gated channel subfamily KQT member 1 (Homo sapiens), sequence (P51787 whole entry, looked up): as the sequence (P51787 whole entry, looked up) above
In short: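 System: cells expressing KCNQ1/KCNE1 channels; timing: 20 min compound pre-incubation at room temperature; technique: FluxOR thallium influx fluorescence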

| Compound | inhibition [1] | fluorescence ratio (Tl flux) [2] | inhibition [3] | inhibition [4] | outcome [4] | outcome [3] |
| --- | --- | --- | --- | --- | --- | --- |
| Cc1nc(Nc2ccc3c(c2)OCCO3)c2nnn(Cc3ccccc3Cl)c2n1 | 83% (active) | 0.413 | 96% (active) | 102% (active) | – | – |
| CC(C)OC(=O)C(C#N)c1nc2ccccc2nc1N1CCN(Cc2ccccc2)CC1 (stereo unspecified) | 148% (active) | 0.382 | 100% (active) | – | inactive | – |
| c1ccc2c(c1)C(=NC1CCCCC1)NC2=NC1CCCCC1 | 48% (active) | 0.526 | – | – | inactive | inactive |
| Cc1ccc(-c2noc(CC(c3ccccc3)c3ccccc3)n2)cc1 | 65.5% (active) | 0.45 | 77% (active) | 116% (active) | – | – |
| CSc1nccc(NC(=O)c2ccc(C(C)(C)C)cc2)n1 | 153% (active) | 0.366 (active) | 105% (active) | 144% (active) | – | – |
| CNC(=O)c1ccsc1NC(=O)c1ccc(S(=O)(=O)N2CCc3ccccc32)cc1 | 97% (active) | 0.446 | 115% (active) | 170% (active) | – | – |
| CC1CCC2(CC1)NC(=O)N(CC(=O)c1cccn1C)C2=O (stereo unspecified) | 31% (active) | 0.503 | – | – | inactive | inactive |
| Cc1nn(C)cc1N1C(=O)c2cccc3c(N)ccc(c23)C1=O | – | 0.006 (active) | – | – | inactive | inactive |
| Cc1nnc(SC(C(=O)Nc2cc(Cl)cc(Cl)c2)c2ccccc2)[nH]c1=O (stereo unspecified) | 43% (active) | 0.471 | – | – | inactive | – |
| O=C(Nc1nnc(S(=O)(=O)N2CCCCCC2)s1)c1cccc(Br)c1 | 57% (active) | 0.485 | – | – | inactive | inactive |
| Oc1ccc2ccc3cccc[n+]3c2c1 | – | 0.012 (active) | – | – | inactive | inactive |
| CC(=O)N1CCCc2cc(S(=O)(=O)N3CCCC(C(=O)N4CCN(c5cccc(Cl)c5)CC4)C3)ccc21 (stereo unspecified) | 126% (active) | 0.436 | 134% (active) | 140% (active) | – | – |
| CCCC(=O)N1CCN(c2nnc(-c3ccc(C)cc3)c3ccccc23)CC1 | 0% [the number is a placeholder, only the call stands] | 0.507 | 75% (active) | 78% (active) | – | – |
| FC(F)Oc1ccc(NC(=S)NCc2ccco2)cc1Cl | 56.5% (active) | 0.494 | – | 38% (active) | – | inactive |
| CCOc1ccc(CN2CCN(Cc3c[nH]c4ccccc34)CC2)cc1 | 0% [the number is a placeholder, only the call stands] | 0.441 | – | 40% (active) | – | inactive |
| COc1ccc(-c2cc(C(F)(F)F)nc(S(C)(=O)=O)n2)cc1OC | 27% (active) | 0.445 | – | 77.5% (active) | – | inactive |
| CCNC(=O)c1ccc(OCC(=O)Nc2ccc(F)cc2)c(OC)c1 | 0% [the number is a placeholder, only the call stands] | 0.446 | – | 51% (active) | – | inactive |

| Compound | inhibition [1] | fluorescence ratio (Tl flux) [2] | inhibition [3] | inhibition [4] | outcome [4] | outcome [3] |
| --- | --- | --- | --- | --- | --- | --- |
| Cc1cccc(NC(=S)Nc2ccc(Cl)c(Cl)c2)c1 | 49% (active) | 0.565 | – | – | inactive | inactive |
| Cc1cc2nc3c(=O)n(Cc4ccccc4)c(=O)[nH]c3nc2cc1N | 93% (active) | 0.332 (active) | – | 110% (active) | – | inactive |
| Cc1cc(C)cc(N(CC(=O)N2CC=C(c3ccccc3)CC2)S(=O)(=O)c2c(C)noc2C)c1 | 78% (active) | 0.363 (active) | 111% (active) | 84% (active) | – | – |
| Cc1ccc(S(=O)(=O)Nc2ccc3ncccc3c2)cc1 | 76.5% (active) | 0.499 | – | – | inactive | inactive |
| Cc1ccccc1C(=O)OC1OC(=O)C(Cl)=C1Nc1ccccc1 (stereo unspecified) | 79% (active) | 0.434 | – | 65% (active) | – | – |
| CC(C(=O)NCC1CCCCC1)N(C)Cc1cccc(Cl)c1 (stereo unspecified) | 62% (active) | 0.435 | 76% (active) | 84% (active) | – | – |
| CCC(=C/c1sc2ccc3ccccc3c2[n+]1C)/C=C1\Sc2ccc3ccccc3c2N1C | 57.5% (active) | 0.508 | 59% (active) | 64% (active) | – | – |
| O=C(Nc1ccc(Cl)cc1)Nc1ccc(Oc2cccnc2)nc1 | 56% (active) | 0.487 | – | – | inactive | – |
| S=C(Nc1cccc(Cl)c1)Nc1ccc2c(c1)OCCO2 | 81% (active) | 0.444 | – | 47% (active) | – | inactive |
| COc1ccc(S(=O)(=O)/N=C2\C=C(NS(=O)(=O)c3ccccc3)C(=O)c3ccccc32)cc1 | 31.5% (active) | 0.44 | – | – | inactive | inactive |
| Fc1cc(Br)ccc1NC(=S)Nc1cccnc1 | 33% (active) | 0.539 | – | – | inactive | inactive |
| O=C1CCc2cc(S(=O)(=O)N3CCC(C(=O)NCc4ccccc4Cl)CC3)ccc2N1 | 0% [the number is a placeholder, only the call stands] | 0.447 | – | – | inactive | inactive |
| O=C(Nc1ccc(F)cc1)c1cccnc1N1CCOCC1 | 44% (active) | 0.517 | – | 53.5% (active) | – | inactive |
| COc1cccc(-c2cnc(OC(C)(C)C)nc2OC(C)(C)C)c1 | 75% (active) | 0.462 | 61% (active) | 94.5% (active) | – | – |
| Cc1oc2c(F)c(F)c(F)c(F)c2c1S(=O)(=O)Nc1cccc(C(F)(F)F)c1 | 0% [the number is a placeholder, only the call stands] | 0.531 | – | – | inactive | inactive |
| N#Cc1c(/N=C/N2CCCC2)oc(-c2ccccc2)c1-c1ccccc1 | 70% (active) | 0.445 | 74.3% (active) | 79% (active) | – | – |
| O=C1CCCN1CCCNC(=S)Nc1ccc(F)c(Cl)c1 | 51% (active) | 0.445 | 72.7% (active) | 58.5% (active) | – | – |
